Assay results as given in ChEMBL document CHEMBL1145994, “CCR2: characterization of the antagonist binding site from a combined receptor modeling/mutagenesis approach” (J Med Chem, 2003).
Active and inactive are the calls of the source. No cut-off for these calls is given here.

What was measured:
[1] = target: T1, C-C chemokine receptor type 2 (Homo sapiens, UniProt P41597); assay: Binding affinity of compound (10 uM) towards Y210A-292A receptor variant (double mutant CCR2 receptor) using radioligand [125I]MCP-1 in HEK 293 cells; Inactive; type: cell-based; settings: HEK293
How it was run: (§1)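 Wild-type or point-mutant CCR2 cDNA in pcDNA3.1 transiently transfected into HEK-293T cells at 50–80% confluence, with a co-transfected human G-protein plasmid cocktail. Membranes harvested 48 h later by sonication and differential centrifugation.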
Target sequence in this assay (P41597 whole entry, looked up): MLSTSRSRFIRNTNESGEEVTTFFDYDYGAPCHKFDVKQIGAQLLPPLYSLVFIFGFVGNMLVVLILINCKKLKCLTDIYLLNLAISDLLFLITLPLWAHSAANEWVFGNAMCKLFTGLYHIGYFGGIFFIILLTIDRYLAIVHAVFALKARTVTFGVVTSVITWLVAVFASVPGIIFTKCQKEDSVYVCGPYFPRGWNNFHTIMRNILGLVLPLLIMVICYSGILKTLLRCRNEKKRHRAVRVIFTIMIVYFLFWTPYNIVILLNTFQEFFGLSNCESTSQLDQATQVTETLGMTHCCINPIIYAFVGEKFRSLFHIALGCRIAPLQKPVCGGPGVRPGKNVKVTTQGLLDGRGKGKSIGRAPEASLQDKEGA

[2] = target: C-C chemokine receptor type 2 (Homo sapiens, UniProt P41597, E291Q); assay: Binding affinity of compound (10 uM) towards E291Q receptor variant (mutant CCR2 receptor) using radioligand [125I]MCP-1 in HEK 293 cells; type: cell-based, HEK293; how it was run: as §1
[3] = target: C-C chemokine receptor type 2 (Homo sapiens, UniProt P41597, H121A); assay: Binding affinity of compound (10 uM) towards H121A receptor variant (mutant CCR2 receptor) using radioligand [125I]MCP-1 in HEK 293 cells; type: cell-based, HEK293
C-C chemokine receptor type 2 (Homo sapiens, UniProt P41597, H121A), sequence (P41597 whole entry H121A): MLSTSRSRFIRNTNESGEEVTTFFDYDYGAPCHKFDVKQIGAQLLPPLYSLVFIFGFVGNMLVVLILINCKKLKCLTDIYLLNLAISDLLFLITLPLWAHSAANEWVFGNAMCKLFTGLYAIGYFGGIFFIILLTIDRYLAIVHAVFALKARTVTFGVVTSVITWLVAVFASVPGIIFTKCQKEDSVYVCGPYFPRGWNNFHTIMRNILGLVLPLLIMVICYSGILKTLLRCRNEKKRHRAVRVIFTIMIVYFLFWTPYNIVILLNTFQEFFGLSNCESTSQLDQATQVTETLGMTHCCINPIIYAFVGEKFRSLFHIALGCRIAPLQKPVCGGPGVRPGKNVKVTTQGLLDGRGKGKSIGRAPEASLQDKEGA

[4] = target: C-C chemokine receptor type 2 (Homo sapiens, UniProt P41597, H121A/T292A); assay: Binding affinity of compound (10 uM) towards H121A/T292A receptor variant (double mutant CCR2 receptor) using radioligand [125I]MCP-1 in HEK 293 cells; type: cell-based, HEK293; how it was run: as §1
C-C chemokine receptor type 2 (Homo sapiens, UniProt P41597, H121A/T292A), sequence (P41597 whole entry H121A/T292A): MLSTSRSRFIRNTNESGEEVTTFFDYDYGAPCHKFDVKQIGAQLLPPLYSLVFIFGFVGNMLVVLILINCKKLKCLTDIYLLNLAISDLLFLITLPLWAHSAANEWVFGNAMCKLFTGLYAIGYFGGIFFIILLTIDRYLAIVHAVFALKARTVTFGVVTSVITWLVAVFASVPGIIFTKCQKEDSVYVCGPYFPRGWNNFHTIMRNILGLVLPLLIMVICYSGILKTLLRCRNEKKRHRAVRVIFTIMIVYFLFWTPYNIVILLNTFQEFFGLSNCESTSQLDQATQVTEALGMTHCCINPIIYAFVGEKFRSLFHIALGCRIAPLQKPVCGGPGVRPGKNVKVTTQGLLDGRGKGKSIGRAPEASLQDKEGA

[5] = target: C-C chemokine receptor type 2 (Homo sapiens, UniProt P41597, H121F); assay: Binding affinity of compound (10 uM) towards H121F receptor variant (mutant CCR2 receptor) using radioligand [125I]MCP-1 in HEK 293 cells; type: cell-based, HEK293
C-C chemokine receptor type 2 (Homo sapiens, UniProt P41597, H121F), sequence (P41597 whole entry H121F): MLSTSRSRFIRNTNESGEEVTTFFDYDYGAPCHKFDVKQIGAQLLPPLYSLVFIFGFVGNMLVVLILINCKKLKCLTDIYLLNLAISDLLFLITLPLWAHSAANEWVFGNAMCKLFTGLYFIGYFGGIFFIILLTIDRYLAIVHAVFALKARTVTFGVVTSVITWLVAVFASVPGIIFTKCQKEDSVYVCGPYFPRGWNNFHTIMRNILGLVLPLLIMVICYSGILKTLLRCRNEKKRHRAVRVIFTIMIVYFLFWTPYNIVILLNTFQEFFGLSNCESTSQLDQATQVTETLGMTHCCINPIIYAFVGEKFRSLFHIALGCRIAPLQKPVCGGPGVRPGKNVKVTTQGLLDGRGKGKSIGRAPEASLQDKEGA

[6] = target: C-C chemokine receptor type 2 (Homo sapiens, UniProt P41597, Q288A); assay: Binding affinity of compound (10 uM) towards Q288A receptor variant (mutant CCR2 receptor) using radioligand [125I]MCP-1 in HEK 293 cells; type: cell-based, HEK293
C-C chemokine receptor type 2 (Homo sapiens, UniProt P41597, Q288A), sequence (P41597 whole entry Q288A): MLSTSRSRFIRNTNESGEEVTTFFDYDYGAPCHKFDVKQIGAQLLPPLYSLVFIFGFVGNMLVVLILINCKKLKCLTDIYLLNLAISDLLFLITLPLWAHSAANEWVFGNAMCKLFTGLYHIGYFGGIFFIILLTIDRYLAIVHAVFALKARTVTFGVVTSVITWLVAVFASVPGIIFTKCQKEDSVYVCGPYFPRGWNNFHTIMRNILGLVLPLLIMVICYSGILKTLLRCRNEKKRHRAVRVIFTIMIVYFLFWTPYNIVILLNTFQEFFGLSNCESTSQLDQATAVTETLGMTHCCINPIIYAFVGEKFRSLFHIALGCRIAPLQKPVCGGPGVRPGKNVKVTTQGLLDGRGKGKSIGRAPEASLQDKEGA

[7] = target: C-C chemokine receptor type 2 (Homo sapiens, UniProt P41597, T290A); assay: Binding affinity of compound (10 uM) towards T290A receptor variant (mutant CCR2 receptor) using radioligand [125I]MCP-1 in HEK 293 cells; type: cell-based, HEK293
C-C chemokine receptor type 2 (Homo sapiens, UniProt P41597, T290A), sequence (P41597 whole entry T290A): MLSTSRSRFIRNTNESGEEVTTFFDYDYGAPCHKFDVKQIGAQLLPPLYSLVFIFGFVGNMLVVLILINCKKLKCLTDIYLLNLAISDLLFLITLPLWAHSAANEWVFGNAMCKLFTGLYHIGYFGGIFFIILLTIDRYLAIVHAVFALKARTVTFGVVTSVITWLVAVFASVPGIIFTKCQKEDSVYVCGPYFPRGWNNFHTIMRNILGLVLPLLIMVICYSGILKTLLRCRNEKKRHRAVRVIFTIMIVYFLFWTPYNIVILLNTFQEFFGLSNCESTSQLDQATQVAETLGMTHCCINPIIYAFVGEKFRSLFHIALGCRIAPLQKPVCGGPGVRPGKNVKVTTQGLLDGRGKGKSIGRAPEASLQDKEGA
How it was run: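 HEK 293 cells transiently transfected with point-mutated human CCR2 (lipofectAMINE Plus, with a human G-protein plasmid cocktail). Membranes were harvested 48 h later in HEPES pH 7/sucrose/EDTA with protease inhibitors.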

[8] = target: C-C chemokine receptor type 2 (Homo sapiens, UniProt P41597, T292A); assay: Binding affinity of compound (10 uM) towards T292A receptor variant (mutant CCR2 receptor) using radioligand [125I]MCP-1 in HEK 293 cells; type: cell-based, HEK293
C-C chemokine receptor type 2 (Homo sapiens, UniProt P41597, T292A), sequence (P41597 whole entry T292A): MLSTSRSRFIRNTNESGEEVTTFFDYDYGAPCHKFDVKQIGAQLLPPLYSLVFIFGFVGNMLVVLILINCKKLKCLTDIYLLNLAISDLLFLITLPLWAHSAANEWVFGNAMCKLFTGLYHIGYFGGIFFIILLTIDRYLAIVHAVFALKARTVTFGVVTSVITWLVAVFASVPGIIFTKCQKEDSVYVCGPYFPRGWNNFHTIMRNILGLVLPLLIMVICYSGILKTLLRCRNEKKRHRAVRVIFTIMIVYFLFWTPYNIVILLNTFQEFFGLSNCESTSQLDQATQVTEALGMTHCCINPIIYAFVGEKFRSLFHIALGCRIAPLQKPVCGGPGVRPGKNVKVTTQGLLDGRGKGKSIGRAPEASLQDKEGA

[9] = target: T1, C-C chemokine receptor type 2; assay: Binding affinity of compound (10 uM) towards […] receptor variant (mutant CCR2 receptor) using radioligand [125I]MCP-1 in HEK 293 cells; type: cell-based, HEK293; how it was run: as §1
Target sequence in this assay (P41597 whole entry, looked up, stated change not applied): as the sequence (P41597 whole entry, looked up) above

[10] = target: T1, C-C chemokine receptor type 2; assay: Inhibition of chemotaxis by C-C chemokine receptor type 2 antagonist in human monocytes was measured in the presence 1 nM MCP-1; type: functional, cell-based
How it was run: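 Human monocyte chemotaxis driven by 1 nM MCP-1 as agonist. Antagonist added from a 10 mM DMSO stock, final 10 nM to 10 μM; vehicle control included. Values reported as pKb.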
Target sequence in this assay (P41597 whole entry, looked up): as above

[11] = target: T1, C-C chemokine receptor type 2; assay: Binding displacement of [125I]MCP-1 (0.14 nM) was measured on CHO cell membranes expressing human CCR2 (C-C chemokine receptor type 2)
Target sequence in this assay (P41597 whole entry): as the sequence (P41597 whole entry, looked up) above

[12] = target: C-C chemokine receptor type 2 (Homo sapiens, UniProt P41597, D284A); assay: Binding affinity of compound (10 uM) towards D284A receptor variant (mutant CCR2 receptor) using radioligand [125I]MCP-1 in HEK 293 cells; type: cell-based, HEK293
C-C chemokine receptor type 2 (Homo sapiens, UniProt P41597, D284A), sequence (P41597 whole entry D284A): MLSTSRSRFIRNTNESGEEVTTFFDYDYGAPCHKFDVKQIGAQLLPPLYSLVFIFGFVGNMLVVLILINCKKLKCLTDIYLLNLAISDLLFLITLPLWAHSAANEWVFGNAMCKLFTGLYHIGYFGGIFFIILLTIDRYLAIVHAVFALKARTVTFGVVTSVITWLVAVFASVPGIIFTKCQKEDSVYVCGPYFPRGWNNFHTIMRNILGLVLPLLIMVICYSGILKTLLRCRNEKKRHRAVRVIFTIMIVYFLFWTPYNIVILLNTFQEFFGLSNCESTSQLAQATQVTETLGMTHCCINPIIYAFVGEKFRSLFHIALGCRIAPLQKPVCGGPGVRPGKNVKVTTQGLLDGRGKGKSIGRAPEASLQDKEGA

[13] = target: T1, C-C chemokine receptor type 2; assay: Binding affinity of compound (10 uM) towards WT receptor variant (mutant C-C chemokine receptor type 2) using radioligand [125I]MCP-1 in HEK 293 cells; type: cell-based; settings: hek293
Target sequence in this assay (P41597 whole entry, looked up, stated change not applied): as the sequence (P41597 whole entry, looked up) above

[14] = target: C-C chemokine receptor type 2 (Homo sapiens, UniProt P41597, Y49F); assay: Binding affinity of compound (10 uM) towards Y49F receptor variant (mutant CCR2 receptor) using radioligand [125I]MCP-1 in HEK 293 cells; type: cell-based, HEK293
C-C chemokine receptor type 2 (Homo sapiens, UniProt P41597, Y49F), sequence (P41597 whole entry Y49F): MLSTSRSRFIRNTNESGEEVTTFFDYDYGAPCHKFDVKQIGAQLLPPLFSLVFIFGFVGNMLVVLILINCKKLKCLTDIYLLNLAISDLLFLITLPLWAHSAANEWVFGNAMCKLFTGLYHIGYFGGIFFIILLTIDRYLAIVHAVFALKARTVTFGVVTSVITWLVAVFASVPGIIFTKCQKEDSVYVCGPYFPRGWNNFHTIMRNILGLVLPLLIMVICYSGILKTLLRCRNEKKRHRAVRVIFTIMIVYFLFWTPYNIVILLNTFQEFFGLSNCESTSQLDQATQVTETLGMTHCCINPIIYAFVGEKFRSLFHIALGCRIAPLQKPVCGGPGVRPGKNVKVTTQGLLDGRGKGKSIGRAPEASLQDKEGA

[15] = target: T1, C-C chemokine receptor type 2; settings: HEK293
Target sequence in this assay (P41597 whole entry, looked up): as the sequence (P41597 whole entry, looked up) above

[16] = test system: T2, C-C chemokine receptor type 2 (Homo sapiens), P41597 [E291Q]; settings: HEK293
T2 sequence (whole entry): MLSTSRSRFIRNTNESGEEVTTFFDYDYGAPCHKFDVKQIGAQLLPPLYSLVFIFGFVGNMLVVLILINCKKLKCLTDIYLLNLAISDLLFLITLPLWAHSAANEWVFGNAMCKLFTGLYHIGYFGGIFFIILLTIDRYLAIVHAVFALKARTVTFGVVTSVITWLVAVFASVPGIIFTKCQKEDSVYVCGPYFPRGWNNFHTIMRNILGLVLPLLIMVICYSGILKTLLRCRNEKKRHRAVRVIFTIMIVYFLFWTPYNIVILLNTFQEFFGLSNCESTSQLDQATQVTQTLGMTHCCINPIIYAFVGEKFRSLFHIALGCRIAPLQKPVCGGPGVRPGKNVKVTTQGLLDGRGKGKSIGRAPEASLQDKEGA

[17] = target: T1, C-C chemokine receptor type 2; settings: HEK293; remark: listed apart in the source
Target sequence in this assay (P41597 whole entry, looked up): as the sequence (P41597 whole entry, looked up) above

[18] = test system: T2, C-C chemokine receptor type 2 (Homo sapiens), P41597 [E291Q]; assay: Binding affinity of compound (10 uM) towards E291Q receptor variant (mutant CCR2 receptor) using radioligand [125I]MCP-1 in HEK 293 cells; Inactive; type: cell-based; settings: HEK293; how it was run: as §1
[19] = target: T1, C-C chemokine receptor type 2; assay: Inhibitory activity against C-C chemokine receptor type 2 (antagonist activity); type: functional
Target sequence in this assay (P41597 whole entry): as the sequence (P41597 whole entry, looked up) above

Row | SMILES | Log Ki [1] | Ki [2] [µM] | Ki [3] [µM] | Ki [4] [µM] | Ki [5] [µM] | Ki [6] [µM] | Ki [7] [µM] | Ki [8] [µM] | Ki [9] [µM] | pKb [10] | Ki [11] [µM] | Ki [12] [µM] | Log Ki [13] | Ki [14] [µM] | Log Ki [15] | Log Ki [16] | Log Ki [17] | Log Ki [18] | IC50 [19] [µM]
1 | Cc1ccc(-c2ccc3c(c2)C=C(C(=O)Nc2ccc(CN(C)C4CCOCC4)cc2)CCC3)cc1 | inactive | 2.04 | 0.302 | 4.79 | 0.024 | 0.229 | 0.105 | 0.759 | 2.57 | 8.63 | 0.0288 | 0.589 | -7.16 | 0.151 |  |  |  |  | 
2 | Cc1ccc2c(c1)C1(CCN(CCc3nc(-c4ccccc4)oc3C)CC1)OC(=O)N2 |  |  |  |  |  |  |  |  |  | 7.57 |  |  |  |  | inactive | inactive | inactive |  | 
3 | Cc1ccc(-c2ccc3c(c2)C=C(C(=O)Nc2ccc(C[N+](C)(C)C4CCOCC4)cc2)CCC3)cc1.[Cl-] |  | 0.148 | 0.0178 | 0.182 | 0.00263 | 0.00977 | 0.0214 | 0.0288 | 0.105 | 9.53 | 0.00417 | 0.0126 | -8.16 | 0.0275 |  |  |  |  | 
4 | O=C(/C=C/c1ccc(Cl)c(Cl)c1)NCCCCCN1CCC(c2c[nH]c3ccc(O)cc23)CC1 |  |  | 2.51 | 2.09 | 0.166 | 0.17 | 0.129 | 0.724 | 0.562 | 7.71 |  | 0.229 | -7 | 0.0166 |  |  |  | inactive | 
5 | Cc1ccc(CN2CC[C@@H](NC(=O)CNC(=O)c3cccc(C(F)(F)F)c3)C2)c(C)c1 | inactive |  | 2.57 |  | 0.661 | 0.316 |  | 7.76 | 1.82 | 6.4 | 0.288 | 0.724 | -6.47 | 0.316 |  |  |  | inactive | 0.054
